High-throughput results (PubChem)
TPT1 inh: blocks Candida albicans tRNA 2'-phosphotransferase | recombinant caTPT1, FP RNA substrate dephosphorylation | AID 1962 | inhibition, % at 5 µM | hit rate 0.81% among 300,000;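 active = inhibition above the mean of all tested compounds plus 3 SD, set per screening campaign, cut at about 24% in these data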;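 note: plate controls were DMSO alone for no effect and ferristatin control at 100 nM for full effect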
Rpn11 block: Rpn11 (human) deubiquitinase inhibition. hit rate 0.59% among 360,000. O00487. inhibition, % at 20 µM. human 26S proteasome, Ub4-pepOG fluorescence polarization; 20S core pre-blocked with epoxomicin;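 active = inhibition at 20 µM, scaled to each plate's controls, above about 33%, limit read from the data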
CSN inh: blocks human CSN-mediated cullin deneddylation; Q92905; Purified CSN, SCF-Nedd8-OG deneddylation, fluorescence polarization; inhibition, % at 12.5 µM; hit rate 0.38% among 360,000; AID 651999;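 active = pattern-corrected inhibition above about 35%, with an unprinted fluorescence ratio check between 0.5 and 1.5, limit read from the data, passing the limit was not always enough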;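 note: 0% = enzyme with substrate and 100% = substrate without enzyme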
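Assay system: HEK293T-derived human Csn5 enzyme; quantity: 0.24 nM enzyme; medium: Tris/NaCl/DTT buffer, pH 7.5; also added: substrate SCFSkp2-Nedd8OG, 10 nM; doses: 12.5 µM compound; schedule: 90 min reaction at room temperature; signal: FP; read-out: % inhibition of substrate cleavage by Csn5; benchmarks: substrate-only high control, full reaction low control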
NadD block: inhibitors of Staphylococcus aureus NadD. purified NadD enzyme, colorimetric absorbance read-out. AID 602399. hit rate 0.78% among 360,000. inhibition, % at 20 µM; in the data active = inhibition above about 26%
HNF4A DNA FP: change in binding of human HNF4 alpha to DNA; hit rate 0.3% among 360,000; AID 1224865; P41235; HNF4a-FITC DNA binding, fluorescence polarization, 1 h; activity change, % at 10 µM; in the data active = activity change above about 30%, passing the limit was not always enough
PP1 counter: PP1-alpha (human) inhibition in PP5 counter-screen; purified PP1alpha, OMFP fluorescence; P62136; hit rate 0.9% among 320,000; inhibition, % at 6.7 µM;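 active = inhibition above the mean inhibition of all tested compounds plus 3 SD, computed separately for each screening campaign, cut at about 15% in these data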
Target sequence (P62136 whole entry, looked up): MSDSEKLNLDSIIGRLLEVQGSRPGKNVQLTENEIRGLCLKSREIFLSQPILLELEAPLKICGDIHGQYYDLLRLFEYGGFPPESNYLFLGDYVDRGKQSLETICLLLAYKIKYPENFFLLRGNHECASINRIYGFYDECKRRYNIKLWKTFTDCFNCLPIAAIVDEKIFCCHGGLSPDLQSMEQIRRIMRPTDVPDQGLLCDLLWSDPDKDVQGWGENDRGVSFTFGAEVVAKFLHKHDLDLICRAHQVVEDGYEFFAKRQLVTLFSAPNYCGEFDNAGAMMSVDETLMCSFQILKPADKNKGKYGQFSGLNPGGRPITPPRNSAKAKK
NadD conf: confirmation of Staphylococcus aureus NadD inhibitors | inhibition, % at 20 µM | purified S. aureus NadD, colorimetric enzyme assay | shares compounds with NadD block | hit rate 13% among 2,000 | AID 624309; in the data active = inhibition mostly above about 42%, no sharp cut-off; inactive = mostly below about 42%
The depositor's hits bear a star; / = no result shown. Rows were chosen to be rich in hits. Some 2.7% of all compounds tested hit in one or more screens of this group.

SMILES	TPT1 inh	Rpn11 block	CSN inh	NadD block	HNF4A DNA FP	PP1 counter	NadD conf
NNC(=O)c1oc2nc(-c3ccccc3)cc(-c3ccccc3)c2c1N	-1	9	3	31*	5	-1	12
COc1ccc(S(=O)(=O)N2CCC(C(=O)NCCN3CCOCC3)CC2)cc1OC	-2	0	0	33*	3	1	3
O=C(/C=C/c1cccs1)Nc1ccc(N2CCOCC2)c(S(=O)(=O)Nc2ccccc2Cl)c1	-4	12	2	23	-1	6	/
COc1ccc(Cl)cc1-c1cc(C(=O)NC2CCCCC2)[nH]n1	/	6	3	0	-1	/	/
O=C(NNS(=O)(=O)c1ccc2ccccc2c1)c1cc(-c2ccccn2)nc2ccccc12	1	6	-1	45*	6	0	49*
Cc1ccc(N=C2SC(C(=O)Nc3ccc(OC(F)(F)F)cc3)C(N)=C2C(=O)Nc2c(C)cc(C)cc2C)cc1 (centres undefined)	8	2	-6	33*	0	11	38
COc1ccc(NC(=O)CSc2nc3nc(-c4cccs4)cc(C(F)(F)F)c3c(=O)[nH]2)c(OC)c1	1	4	-4	40*	-1	-1	60*
CCc1ccc(NC(=O)C(C)OC(=O)c2cc(=O)[nH]c3ccc(S(=O)(=O)Nc4ccc(F)cc4)cc23)cc1 (centres undefined)	-2	5	1	34*	-2	1	17
Nc1[nH]c(C(=O)c2ccc(Br)cc2)c(-c2ccc(Br)cc2)c1C(=O)NCCc1c[nH]c2ccccc12	/	/	5	50*	3	/	39
CCc1cc2c(=O)nc3n(c2s1)Cc1ccccc1/C3=C(/O)c1ccccc1Cl	-4	-7	9	32*	-1	-5	6
CC(C)(C)OC(=O)CC[C@@H](C(=O)NCCCCCCCCCCC(=O)N1CCN(C(=O)OC(C)(C)C)CC1)n1cc(CCCCCNC(=O)OC(C)(C)C)nn1	-4	-2	-3	32*	-1	-1	-4
COc1cccc(C2C(C#N)=C(N)OC3=C2C(=O)CC(c2ccco2)C3)c1OCc1ccc(F)cc1 (centres undefined)	6	12	9	31*	-2	10	16
COc1ccccc1N(C)S(=O)(=O)c1ccc(C(=O)Nc2cccc(S(=O)(=O)N3CCOCC3)c2)cc1	/	11	2	-3	-4	/	/
Cc1ccc(-c2nc3c4ccccc4ccn3c2Cc2ccccc2C(F)(F)F)cc1	/	/	1	31*	0	/	18
CCOc1ccc(CCN2C(=O)C(=O)N([C@@H](Cc3ccccc3)CN3CCC[C@H]3CN3C(=O)C(=O)NC[C@@H]3CC(C)C)C[C@@H]2Cc2ccc(O)cc2)cc1	/	/	-2	30*	-3	/	31
O=C(CCCCn1c(=S)[nH]c2ccsc2c1=O)NCc1ccc2c(c1)OCO2	1	8	7	30*	2	-5	35
CCOC(=O)c1c(NC(=S)NC)sc2c1CC(C)(C)SC2	1	10	5	6	6	-6	/
COc1ccc(C2CC(c3ccccc3)=NN2C(=O)COC(=O)c2cnc(Cl)c(Cl)c2)cc1 (centres undefined)	-4	3	0	1	1	0	/
O=C(NC(=S)Nc1nc(-c2ccccc2)cs1)c1cncc(Br)c1	-3	-2	3	33*	1	-1	11
COc1cc(OC)c2c(-c3ccccc3)cc(=O)oc2c1C(CC(=O)N1CCN(c2ccccc2)CC1)c1ccc(N(C)C)cc1 (centres undefined)	5	5	2	30*	1	10	1
Cc1noc(/C=C/c2ccco2)c1S(=O)(=O)N1CCC(C(=O)N2c3ccccc3CC2C)CC1 (centres undefined)	7	36	18	39*	44*	17*	6
Nc1ccccc1C(=O)NNC(=O)C(=O)/C=C(\O)c1ccccc1	-1	11	6	72*	2	3	73*
O=C(NC(c1ccc(F)cc1)c1ccc2ccccc2n1)C1CCN(CCOc2ccc(Cl)cc2)CC1 (centres undefined)	/	-3	1	2	-2	/	/
COc1ccc(C2(SCC(N)C(=O)O)c3ccccc3-c3ccccc32)cc1 (centres undefined)	/	9	1	36*	0	/	30
Cc1cccc(S(=O)(=O)c2c(N)n(/N=C/c3ccco3)c3nc4ccccc4nc23)c1	9	34	23	41*	8	-5	11
SMILES	TPT1 inh	Rpn11 block	CSN inh	NadD block	HNF4A DNA FP	PP1 counter	NadD conf
CCc1nc(C)cn1S(=O)(=O)c1ccc2c(c1)OCCO2	/	2	-4	2	2	/	/
COc1cc(/C=C2/N=C(c3ccccc3)OC2=O)c(F)cc1OCc1ccccc1	0	9	5	39*	-4	1	6
Cc1ccc(-c2csc3ncnc(SCC(=O)NCC4CCCO4)c23)cc1 (centres undefined)	/	8	0	3	1	1	/
O=C(O)CCCCCCCCc1cn(CCc2c[nH]c3ccccc23)nn1	-1	-8	-1	2	-1	0	/
N#CC1=C(S)N=C(N)C(c2nc(-c3ccccc3)cs2)C12CCCCC2 (centres undefined)	11	39	7	52*	12	0	75*
COCCCn1c(C(=O)N2CCOCC2)cc2c(=O)n3cccc(C)c3nc21	-1	-7	3	-8	-3	1	/
COc1ccccc1C(=O)NC(=O)COC(=O)C1CC1C (centres undefined)	3	-2	-1	-4	3	4	/
Cc1oc2ccc(NS(=O)(=O)c3ccc(C(C)(C)C)cc3)cc2c1C(=O)Nc1ccccc1	-6	5	0	33*	-2	6	34
Clc1ccc(/C=N/NC2=Nc3cccc4cccc2c34)cc1	13	28	16	30*	22	2	17
Nc1nonc1-n1nnc(C(=O)N/N=C/c2ccoc2)c1CSc1ccc(Cl)cc1	0	-4	0	14	-1	3	/
CCC(=O)N(Cc1ccc2c(c1)OCO2)Cc1cc2cc(OC)ccc2[nH]c1=O	-2	-3	-5	33*	0	-1	12
CCN(CC)CCCNc1nc2ccccc2c2[nH]c3ccc(OC)cc3c12	/	-25	5	-3	-38	/	/
Cc1nn(C)cc1-c1csc(N)n1	-3	0	-5	-3	0	3	/
C[C@@H]1CN([C@@H](C)CO)C(=O)c2cc(Br)cnc2O[C@@H]1CN(C)Cc1ccc(Oc2ccccc2)cc1	/	0	-4	-6	0	/	/
N#Cc1sc2nc(-c3ccccc3)cc(-c3ccco3)c2c1N	10	14	40*	32*	11	4	8
C[C@]12c3[nH]c4ccccc4c3CCN1C(=O)C(CC(=O)NCCN1CCOCC1)C[C@@H]2C(=O)N1CCOCC1 (some centres undefined)	/	7	-2	-1	5	/	/
O=C(NCCCCc1ccccc1)C12CN(Cc3ccccc3)CC1C(c1ccc([N+](=O)[O-])cc1)=NO2 (centres undefined)	2	3	14	4	-4	7	/
